Converted amounts (≈) assume the structure as drawn. The source made the active and inactive calls.
Key:
[1] = system: Pseudomonas aeruginosa; experiment: Antibacterial activity against Pseudomonas aeruginosa ATCC 15442 after 18 to 22 hrs in absence of colistin by broth microdilution method; type: functional
[2] = system: Escherichia coli; experiment: Antibacterial activity against Escherichia coli 1411 harboring delta-acrAB after 18 to 22 hrs in absence of colistin by broth microdilution method; type: functional
[3] = system: Acinetobacter baumannii; experiment: Antibacterial activity against Acinetobacter baumanii ATCC 19606 after 18 to 22 hrs in presence of 1/4 times MIC colistin by broth microdilution method; type: functional; settings: ATCC 19606 = CIP 70.34 = JCM 6841
How it was run: (§1)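 Broth microdilution per CLSI guidelines. Gram-negatives grown in TSB. Each strain tested alone and again with colistin at ¼ × MIC to permeabilize the outer membrane. Plates incubated at 37 °C for 18–22 h. MIC read as the lowest concentration showing no visible growth.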

[4] = system: Enterobacter cloacae; experiment: Antibacterial activity against Enterobacter cloacae BAA-1154 after 18 to 22 hrs in presence of 1/4 times MIC colistin by broth microdilution method; type: functional; how it was run: as §1
[5] = system: Staphylococcus aureus; experiment: Antibacterial against Methicillin-Resistant Staphylococcus aureus after 18 to 20 hrs by broth microdilution method; type: functional
[6] = system: Enterococcus faecium; experiment: Antibacterial activity against vancomycin-resistant Enterococcus faecium clinical isolates after 18 to 22 hrs by broth microdilution method; type: functional
How it was run: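 CLSI broth microdilution against panels of enterococcal isolates. E. faecalis grown in TSB, E. faecium in BHI, 37 °C for 18–22 h. MIC is the lowest concentration without visible growth. MIC50 is the value inhibiting 50% of isolates in each group.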

[7] = system: Enterococcus faecium; experiment: Bactericidal activity against vancomycin-resistant Enterococcus faecium ATCC 700221 assessed as bacterial regrowth at 4 times MIC after 22 hrs by time-kill assay; type: functional
How it was run: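 Late-log cells diluted to ~5 × 10^6 CFU/mL and exposed in triplicate to 4 × MIC, in TSB (E. faecalis HM-201) or BHI (E. faecium ATCC 700221) at 37 °C. Sampled at 0, 2, 4, 6, 8, 10, 12 and 24 h, diluted serially in PBS and plated on TSA or BHI agar. CFU/mL counted after 18–22 h. DMSO served as negative control.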

[8] = system: HRT-18 cell line; experiment: Cytotoxicity against human HRT18 cells assessed as reduction in cell viability up to 20 ug/ml after 2 hrs by MTS assay; type: cell-based; settings: hrt-18, 2 h
How it was run: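 HRT-18 cells maintained in RPMI-1640 with 10% fetal horse serum at 37 °C, 5% CO2. Exposed to 5, 10, 20 or 40 μg/mL for 2 or 24 h, then MTS added and absorbance read at 490 nm. Viability expressed relative to untreated cells, n ≥ 3, one-way ANOVA with Dunnett's test.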

[9] = system: Enterococcus faecium; experiment: Antibacterial activity against vancomycin-resistant Enterococcus faecium ATCC HM-968 after 14 serial passages measured after 18 hrs by broth microdillution method; type: functional
How it was run: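 Multi-step selection over 14 passages in two weeks. McFarland 0.5 inoculum diluted 1:300 in TSB (E. faecalis) or BHI (E. faecium) to 1 × 10^5 CFU/mL. Each passage reinoculated at ~5 × 10^5 CFU/mL from the sub-inhibitory well of the previous plate. Compounds serially diluted in triplicate, incubated ≥18 h at 37 °C, MIC read visually. Resistance defined as >4-fold MIC rise.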

[10] = system: Escherichia coli; experiment: Antibacterial activity against tolC deficient Escherichia coli assessed as formation of misshapen cells at 25 ug/ml after 2 hrs in presence of sucrose by FM4-64/DAPI/SYTOX Green staining-based deconvolution microscopic analysis; type: functional
[11] = system: Escherichia coli; experiment: Antibacterial activity against tolC deficient Escherichia coli assessed as cell lysis at 25 ug/ml after 30 mins in presence of sucrose by FM4-64/DAPI/SYTOX Green staining-based deconvolution microscopic analysis; type: functional
[12] = system: Bacillus subtilis; experiment: Antibacterial activity against Bacillus subtilis assessed as bending of cells at 5 times MIC after 2 hrs in presence of methylsulfonyl methane by phase contrast microscopic analysis; type: functional
How it was run: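 B. subtilis grown in LB at 37 °C to OD600 ~0.2, then treated at 5 × MIC with MSM for osmotic stabilisation. At 2 h, stained with FM 4-64 (1 μg/mL), DAPI (1 μg/mL) and SYTOX Green (1 μg/mL). Imaged by deconvolution fluorescence and phase contrast microscopy.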

[13] = Inhibition of Escherichia coli UPPS using IPP and FPP as substrate preincubated for 30 mins followed by substrate addition measured after 20 mins by malachite green phosphate assay
How it was run: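 Purified E. coli UPPS preincubated 30 min at room temperature with inhibitor (200 to 0.2 μM) in 100 mM HEPES, 50 mM NaCl, 0.5 mM MgCl2, 0.02% DDM, pH 7.5. Then 10 μM IPP and FPP added with 0.375 U/mL inorganic phosphatase. Phosphate read by malachite green at 620 nm. IC50 from dose-response curves.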

[14] = Induction of proton motive force collapse in Escherichia coli inverted membrane vesicle in presence of ATP-driven PMF generation system by ACMA-based fluorescence assay; type: functional, cell membranes
How it was run: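 E. coli inverted membrane vesicles (0.1 mg/mL membrane protein) with 2 μM ACMA and 0.5 mM ATP or succinate, in 10 mM HEPES-KOH, 5 mM MgSO4, 100 mM KCl, pH 7.5. Proton gradient followed by ACMA fluorescence (ex 410/em 480 nm). EC50 taken from dose-response curves. CCCP used as reference uncoupler.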

[15] = system: Enterococcus faecium; experiment: Potentiation of vancomycin-induced antibacterial activity against Enterococcus faecium HM-968 assessed as fold reduction in vancomycin MIC preincubated for 30 mins followed by vancomycin addition measured after 18 to 21 hrs; type: functional
How it was run: (§2)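 VRE suspensions at 5×10^5 CFU/mL preincubated with compound at ½ × MIC for 30 min at room temperature. […] Fold reduction calculated as vancomycin MIC alone over MIC in combination.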

[16] = system: Enterococcus faecalis; experiment: Potentiation of vancomycin-induced antibacterial activity against Enterococcus faecalis HM-201 assessed as fold reduction in vancomycin MIC preincubated for 30 mins followed by vancomycin addition measured after 18 to 21 hrs; type: functional; how it was run: as §2
[17] = system: Enterococcus faecalis; experiment: Synergistic antimicrobial activity against Enterococcus faecalis ATCC 51299 after 20 hrs in presence of ciprofloxacin by checkerboard assay; type: functional
How it was run: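 Checkerboard assay. McFarland 0.5 suspension diluted in TSB to 1 × 10^5 CFU/mL. Compound diluted along one plate axis and antibiotic along the other, each starting at 2× or 4× MIC. Incubated 20 h at 37 °C, MIC read as no visible growth. Synergy defined as ΣFIC ≤0.5, additive >0.5 to <2, indifferent 2–4, antagonistic >4.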

[18] = system: Enterococcus faecalis; experiment: Synergistic antimicrobial activity against Enterococcus faecalis ATCC 49533 after 20 hrs in presence of ciprofloxacin by checkerboard assay; type: functional
How it was run: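 Checkerboard in TSB with a starting inoculum of 1×10^5 CFU/mL. Compound and antibiotic diluted from 2× or 4× MIC along perpendicular axes. Incubated 20 h at 37 °C. ΣFIC calculated: ≤0.5 synergy, >0.5 to <2 additive, 2–4 indifference, >4 antagonism.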

[19] = system: Escherichia coli; experiment: Antibacterial activity against tolC deficient Escherichia coli assessed as formation of spheroplasts at 25 ug/ml after 2 hrs by FM4-64/DAPI/SYTOX green staining-based deconvolution microscopic analysis; type: functional

## CCCCc1ccc(-c2nc(C)c(/C(C)=N/NC(=N)N)s2)cc1
[1]
  MIC: 64 µg/mL (≈ 194 µM)
[2]
  MIC: 4 µg/mL (≈ 12.1 µM)
[3]
  MIC: 1 µg/mL
[4]
  MIC: 1 µg/mL
[5]
  MIC: 1.3 to 5.6 µg/mL (≈ 3.95 to 17 µM)
[6]
  MIC50: 2 µg/mL (≈ 6.07 µM)
[7]
  Activity: Active
[8]
  Activity: Non-Toxic
[9]
  Activity: Active
[10]
  Activity: Active
[11]
  Activity: Active
[12]
  Activity: Active
[13]
  IC50: 19 µM
[14]
  EC50: 12 µM
[15]
  Activity: inactive
[16]
  Activity: inactive
[17]
  fractional inhibitory concentration index (FICI): 0.5
[18]
  fractional inhibitory concentration index (FICI): 0.63 - 1
[19]
  Activity: Active

Reference: ChEMBL document CHEMBL4028805, “Phenylthiazole Antibacterial Agents Targeting Cell Wall Synthesis Exhibit Potent Activity in Vitro and in Vivo against Vancomycin-Resistant Enterococci” (J Med Chem, 2017)
